Measurements published in ChEMBL document CHEMBL3227928, “Phosphonate analogue of 2'-deoxy-5-fluorouridylic acid” (J Med Chem, 1979).

Columns and labels:
[1] = Inhibition of coliphage T2 thymidylate synthetase using dUMP as substrate preincubated for 20 mins followed by substrate addition; design: species or system Enterobacteria phage T2
Summary of the method: (§1)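 Enzyme and inhibitor preincubated 20 min at 30 °C in assay mix with 0.11 M 2-mercaptoethanol, 3 × 10^-4 M tetrahydrofolate, 0.012 M formaldehyde and 0.021 M MgCl2. Reaction started by adding dUMP to 4 × 10^-5 M. Enzyme concentrations were 8 × 10^-9 M for L. casei, 8 × 10^-9 M for E. coli (calculated assuming the L. casei turnover number) and 4 × 10^-9 M for T2. Concentration giving 50% inhibition reported.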

Thymidylate synthase = biological target: T1, Thymidylate synthase (Lactobacillus casei, UniProt P00469); assay: Inhibition of Lactobacillus casei thymidylate synthetase using dUMP as substrate preincubated for 20 mins followed by substrate addition; design: species or system Lacticaseibacillus casei; summary of the method: as §1
T1 sequence (P00469 whole entry): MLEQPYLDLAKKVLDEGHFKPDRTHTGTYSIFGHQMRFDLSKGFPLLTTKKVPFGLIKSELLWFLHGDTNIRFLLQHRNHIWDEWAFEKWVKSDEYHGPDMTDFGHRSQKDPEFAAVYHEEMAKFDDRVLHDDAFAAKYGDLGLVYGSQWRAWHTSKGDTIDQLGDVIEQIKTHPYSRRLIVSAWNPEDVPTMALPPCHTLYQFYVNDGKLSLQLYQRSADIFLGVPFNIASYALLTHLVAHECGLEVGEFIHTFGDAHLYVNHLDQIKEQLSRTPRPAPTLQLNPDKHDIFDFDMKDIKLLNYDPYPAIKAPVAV

[2] = Inhibition of Escherichia coli thymidylate synthetase using dUMP as substrate preincubated for 20 mins followed by substrate addition; summary of the method: as §1
[3] = biological target: T2, Thymidylate synthase (Lactobacillus casei) (UniProt P00469); assay: Inhibition of Lactobacillus casei thymidylate synthetase using dUMP as substrate at 20 uM preincubated for 5 mins followed by substrate addition relative to control; details: Lacticaseibacillus casei
T2 sequence (whole entry): T1 sequence (P00469 whole entry)

[4] = biological target: T2, Thymidylate synthase (Lactobacillus casei); assay: Inhibition of Lactobacillus casei thymidylate synthetase using dUMP as substrate at 20 uM preincubated for 10 mins followed by substrate addition relative to control; details: Lacticaseibacillus casei
[5] = biological target: T2, Thymidylate synthase (Lactobacillus casei); assay: Inhibition of Lactobacillus casei thymidylate synthetase using dUMP as substrate at 20 uM preincubated for 20 mins followed by substrate addition relative to control; details: Lacticaseibacillus casei
[6] = biological target: T2, Thymidylate synthase (Lactobacillus casei); assay: Inhibition of Lactobacillus casei thymidylate synthetase using dUMP as substrate at 20 uM preincubated for 40 mins followed by substrate addition relative to control; details: Lacticaseibacillus casei
[7] = Cytotoxicity against human Hep2 cells assessed as growth inhibition; format: functional; details: HEp-2, read-out: ED50 (the source's name)
[8] = biological target: T2, Thymidylate synthase (Lactobacillus casei); assay: Inhibition of Lactobacillus casei thymidylate synthetase using dUMP as substrate at 20 uM preincubated for 0 mins followed by substrate addition relative to control; details: Lacticaseibacillus casei

- IC50 [1]: 0.06 µM
- IC50 (Thymidylate synthase): 7 µM
- IC50 [2]: 0.6 µM
- inhibition [3]: 45%
- inhibition [4]: 64%
- inhibition [5]: 75%
- inhibition [6]: 85%
- inhibition [8]: 0%
Compound: O=c1[nH]c(=O)n([C@H]2C[C@H](O)[C@@H](CCP(=O)(O)O)O2)cc1F
- EC50 [7]: 45 µM
